# Experimental data reported in PubChem BioAssay AID720543 (The Scripps Research Institute Molecular Screening Center, 2013).
# Among all 370,000 compounds or so, about 2,000 (0.54%) were called active. What follows is part of a selection rich in actives, with near analogues and random picks from the rest. Unmarked numbers belong to inactive results.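 The calls were made as follows: active = inhibition exceeding the mean over every tested compound plus 3 SD (cut at about 30% in these data); inactive = the rest.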
# Target: (Lyso)-N-acylphosphatidylethanolamine lipase (Mus musculus) (UniProt Q8VD66)
# Assay: ABHD4 inhibitors, primary screen, biochemical, fluorescence polarization, mouse (AID 720543);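 also: 0% = plate median of compound wells and 100% = S159A mutant with DMSO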
# Conditions: purified mABHD4, FP-Rh probe fluorescence polarization; at 8.92 µM; hits give high values
# Procedure, shortened: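 system = mouse ABHD4 enzyme, wild type | medium = HEPES pH 7.0, NaCl, Pluronic buffer | also added = FP-Rh probe | incubation = Enzyme–compound pre-incubation 45 min, then probe 60 min, both 25 °C | technique = fluorescence polarization, excitation 525 nm, emission 598 nm, BODIPY TMR filters | controls = S159A mutant high control, sample median low control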
# (Lyso)-N-acylphosphatidylethanolamine lipase (Mus musculus), sequence (Q8VD66 whole entry, looked up): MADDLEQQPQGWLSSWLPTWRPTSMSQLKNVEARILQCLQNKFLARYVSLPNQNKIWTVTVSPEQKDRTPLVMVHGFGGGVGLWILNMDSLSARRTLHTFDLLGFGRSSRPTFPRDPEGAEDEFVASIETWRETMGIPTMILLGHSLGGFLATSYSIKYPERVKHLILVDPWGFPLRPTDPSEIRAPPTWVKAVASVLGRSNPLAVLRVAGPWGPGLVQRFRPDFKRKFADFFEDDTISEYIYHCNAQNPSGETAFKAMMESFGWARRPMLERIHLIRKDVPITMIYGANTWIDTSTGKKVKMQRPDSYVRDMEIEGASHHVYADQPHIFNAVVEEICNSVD
row,Structure (SMILES),inhibition
1,O=c1ccc2c(-c3ccccc3S(=O)(=O)O)c3ccc(O)c(O)c3oc-2c1O,34% (active)
2,O=C(c1ccc2c(c1)N(Cc1ccc(F)cc1)C(=O)CS2)N1CCOCC1,-7.7%
3,C[C@@H](NC(=O)c1ccccc1OCC(=O)Nc1ccc(I)cc1)C(=O)N(C)Cc1ccccc1,-28.4%
4,CCOCCOCCC(C(=O)O)P(=O)(c1ccccc1)c1ccccc1 (stereo not drawn),4.54%
5,C=CCNC(=S)N1CCN(CCN=Cc2c(C)[nH]n(-c3ccc([N+](=O)[O-])cc3)c2=O)CC1,-6.41%
6,Cc1cccnc1C(NC(=O)C1CCN(Cc2ccc(Cl)c(Cl)c2)CC1)c1ccc(Cl)cc1 (stereo not drawn),-1.83%
7,COc1ccc(-n2c(SCC(=O)Nc3ccc4cn[nH]c4c3)nnc2-c2cccnc2)cc1,0.5%
8,OCCNCCOc1ccc(Cl)c(Cl)c1,3.5%
9,CCOC(=O)c1cc(-c2sc(NC(=O)c3ccccc3)nc2C)n(-c2ccc(Br)cc2)n1,1.18%
10,O=C(O)c1cc([N+](=O)[O-])c(Nc2cccc3ccccc23)c([N+](=O)[O-])c1,35.4% (active)
11,O=C(N1CCOCC1)N1CC[C@H]2[C@H](CCCN2Cc2ccc(F)cc2)C1,4.72%
12,NC(=O)COc1ccc(/C=N/NC(=O)C2CCCN2S(=O)(=O)c2ccc(Cl)cc2)cc1 (stereo not drawn),-2.8%
13,CCOc1ccc(/C(O)=C2\C(=O)C(=O)N(c3ccc(OC)cc3)C2c2ccccc2[N+](=O)[O-])cc1 (stereo not drawn),5.37%
14,C[C@H](C(=O)N(C)c1ccccc1)[C@@H](O)c1ccc(Cl)cc1,0.42%
15,CN(C)CCCN(Cc1cc2cc3c(cc2[nH]c1=O)OCCO3)C(=O)NC1CCCCC1,1.3%
16,COc1cc(C(=S)NC2CCCCC2)ccc1O,0.73%
17,Cc1ccc(F)cc1NC(=O)c1cccc(N(C)C)c1,-2.26%
18,CC[C@@H]1Cc2cc(O)ccc2C2=C1c1ccc(O)cc1C[C@H]2CC,35.5% (active)
19,Cc1cc2ccccc2n1CCNC(=O)COc1ccc2ccccc2c1,40.9% (active)
20,Oc1c(Cl)cc(Cl)c(Cl)c1Cc1c(O)c(Cl)cc(Cl)c1Cl,-117%
21,CNC(=S)NNC(=O)c1oc2nc(-c3ccccc3)cc(-c3ccco3)c2c1N,37.3% (active)
22,Cc1cc(C(=O)COc2ccccc2[N+](=O)[O-])c(C)n1-c1cccc(S(=O)(=O)N2CCOCC2)c1,-5.94%

row,Structure (SMILES),inhibition
1,Oc1ccc(/C=N/Nc2ccc(C(F)(F)F)cn2)cc1O,36.2% (active)
2,CCCCOCC1CN(CCCC)S(=O)(=O)c2c(Oc3ccc(F)cc3)cccc2O1 (stereo not drawn),4.37%
3,C=CCN(Cc1ccc2c(c1)OCO2)C(C#CC1CC1)C(C)(C)C (stereo not drawn),7.34%
4,O=C1NC(Nc2nc3ccccc3s2)(C(F)(F)F)C(=O)N1C1CCCCC1 (stereo not drawn),-23%
5,c1csc(-c2nnc(COc3ccc4c(c3)OCO4)o2)c1,2.17%
6,Cc1sc2nc(SCC(=O)c3ccc(O)c(O)c3)n(Cc3ccco3)c(=O)c2c1C,4.55%
7,COc1ccc(OC)c(NC(=O)c2ccc3c(c2)C(=O)N(c2ccc(OC(C)=O)cc2)C3=O)c1,3.91%
8,COCCNC(=S)c1ccc(OC)cc1,4.41%
9,COCCCn1c(SCC(=O)Nc2oc(C)c3c(C)n[nH]c(=O)c23)nc2sc3c(c2c1=O)CCC3,-0.16%
10,COc1cccc2c(C)c(C(=O)O)[nH]c12,35.9% (active)
11,[O-][n+]1ccc(OCc2ccccc2)cc1,1.3%
12,CCOc1ccc(S(=O)(=O)NCCC(=O)NCC(C)(C)N2CCOCC2)cc1,4.91%
13,CCN1C(=O)/C(=C\N2CCOCC2)SC1=S,9.79%
14,Brc1ccccc1C1Nc2cccc3cccc(c23)N1,45.1% (active)
15,COc1ccc(S(=O)(=O)NC(C)c2ccccc2)cc1C(=O)N1CCCCC1 (stereo not drawn),3.07%
16,CC(C)(C)OC(=O)NCCc1ccccc1/C=C/S(=O)(=O)NCc1ccc(F)cc1,14.8%
17,Cc1ccc(C)c(NC(=O)CCS(=O)(=O)c2ccccc2)c1,-4.18%
18,CCCCCCCCNS(=O)(=O)/C=C/c1cc(C)ccc1CNC(=O)OC(C)(C)C,-4.09%
19,COCC(=O)Nc1c(C(=O)N2CCCC2)oc2ccccc12,-0.25%
20,COc1ccccc1-c1n[nH]nc1C1=CC(=O)CC(C)(C)C1,-5.54%
21,C=C1C(C(C)C)N(C)C2=NC(c3ccccc3)CC(=O)N12 (stereo not drawn),-4.4%
22,CCOC(=O)C1(S(=O)(=O)c2ccc(Cl)cc2)CCN(Cc2ccccc2)CC1,-3.97%

row,Structure (SMILES),inhibition
1,O=[N+]([O-])c1cc(Br)c(O)c(/C=N/Nc2nc3ccccc3s2)c1,38.8% (active)
2,COc1ccc(C)cc1NC(=S)Nc1ccccc1SC,-1.16%
3,CN(C1CCS(=O)(=O)C1)S(=O)(=O)c1ccc2ccccc2c1 (stereo not drawn),3.99%
4,COC(=O)c1ccc(CN(c2ccccc2OC)S(=O)(=O)c2cccs2)o1,4.33%
5,Cc1ccc2c(C(=O)CN3CCCC3)c(C)[nH]c2c1,0.49%
6,Cc1ccc(S(=O)(=O)N2CCCC2C(=O)NCc2ccco2)cc1 (stereo not drawn),5.4%
7,O=C(N[C@@H]1C/C=C\C[C@@H](CC(=O)N(CCO)Cc2ccccc2)C(=O)N[C@H](Cc2ccccc2)COC1=O)OCC1c2ccccc2-c2ccccc21,7.4%
8,Cc1cccc(-n2cnc(C(=O)NNC(=S)Nc3ccccc3)c2)n1,43.3% (active)
9,CCC(CO)Oc1cc(NC(=O)c2cccc(F)c2)c2ncn(C(C)C)c2c1 (stereo not drawn),44.4% (active)
10,COC(=O)C1=C(C)N(Cc2ccc(C(F)(F)F)cc2)C(=NCc2ccccc2)NC1c1ccccc1C(F)(F)F (stereo not drawn),6.99%
11,C[C@H]1[C@H](NC(=O)c2cccc(N(C)C)c2)CC[C@@]23CCCN2C(=O)CCC[C@@H]13,4.02%
12,O=C(C(=O)N1CCC(CNC(=O)c2cccnc2Cl)CC1)c1cccs1,2.01%
13,CCOC(=O)[C@]12CCCC=C1N(Cc1ccc(OC)cc1)C(=O)[C@@H]2CC(=O)N1CCOCC1,5.88%
14,Cc1ccc(NC(=O)Cc2nc(COC(=O)C(C)NS(=O)(=O)c3ccc(C)cc3)cs2)cc1 (stereo not drawn),30% (active)
15,CC1CCCN(S(=O)(=O)c2ccc(-c3ccc(=O)[nH]n3)o2)C1 (stereo not drawn),-2.46%
16,O=c1cnnc(Nc2ccccc2)[nH]1,4.6%
17,Cc1ccc(NC2CCCN(C(=O)CCC3(C)CC3)C2)cc1C (stereo not drawn),8.21%
18,CCOC(=O)C1Nc2ccc(C(F)(F)F)cc2C2C=CCC12 (stereo not drawn),41.8% (active)
19,CC(=O)Nc1ccc(NC(=O)c2ccc3c(c2)C(=O)N(c2ccccc2C)C3=O)cc1,-1.82%
20,CN(C)CC(=O)N[C@@H]1C[C@@H]2O[C@H](CO)CC[C@@H]2O[C@@H]1CCc1ccc(C#Cc2ccccc2)cc1,3.38%
21,Cc1ccccc1OCC(=O)NCC(=O)OCC(=O)c1ccc2ccccc2c1,3.01%
22,C/C=C/C(=O)OCc1csc(CC(=O)Nc2ccccc2C)n1,-5.94%

row,Structure (SMILES),inhibition
1,CCOC(=O)[C@]12CCCC3=C1N(CCC3)C(=O)[C@@H](CC(=O)NCc1cccs1)C2,-5.06%
2,NC(=O)C1CCN(C(=O)c2cc(S(=O)(=O)N3CCN(c4ccccc4)CC3)ccc2Cl)CC1,6.55%
3,CC(C)(C)c1ccc(S(=O)(=O)NCC2CCN(C(=O)C(=O)c3cc4ccccc4o3)CC2)cc1,-26.4%
4,Nc1ccc2nc3c(=O)[nH]c(=S)[nH]c3nc2c1,53.6% (active)
5,O=C(NNC(=S)Nc1ccccc1)c1cccc(S(=O)(=O)N2CCOCC2)c1,1.73%
6,CC(C)(C)NC(=O)NC(=O)COC(=O)Cn1c(C(F)(F)F)nc2ccccc21,1.11%
7,COC(=O)c1cc2c(c3c4cc(F)ccc4n(S(=O)(=O)c4ccccc4)c13)C(=O)N(Cc1ccccc1OC)C2,-11.3%
8,CC(C)(C)NC(=O)C(c1cccnc1)N(C(=O)c1cnco1)c1ccc(C(C)(C)C)cc1 (stereo not drawn),-5.63%
9,CCOC(=O)CSc1nnc(CNC(=O)c2ccco2)n1-c1ccc(F)cc1,0.65%
10,O=C(N/N=C/c1cccc([N+](=O)[O-])c1)C1CC(=O)N(c2ccc(Br)cc2)C1 (stereo not drawn),-2.95%
11,COC(=O)c1cccc(Cn2ccc3ccc(-c4ccc5ccn(C(=O)c6ccccc6C)c5c4)cc32)c1,1.96%
12,Cc1cc(C)c(S(=O)(=O)NN=C2c3ccccc3[C@H]3Cc4csc[n+]4[C@@H]23)c(C)c1,33.3% (active)
13,NNc1nc2c(Cl)cccc2s1,70.2% (active)
14,COCc1cccc(-c2csc(C(O)c3ccc(F)cc3)n2)c1 (stereo not drawn),-6.65%
15,COc1ccc([C@H]2OC(=O)C[C@H]2C(=O)N2CCN(c3ccccc3F)CC2)cc1OC,0.9%
16,Cc1ccc(S(=O)(=O)/N=C2\C=C(NS(=O)(=O)c3ccc(C)cc3)C(=O)c3ccccc32)cc1,40.1% (active)
17,CC1CN(/C=C/C(=O)C(F)(F)F)CC(C)O1 (stereo not drawn),-3.37%
18,O=C(OCc1ccccc1F)c1ccc2c(c1)OCCO2,1.07%
19,CCOCCCNC(=O)C(NC(=O)c1ccccc1O)c1ccccc1 (stereo not drawn),-0.7%
20,Oc1ccc(N=Cc2sc3ccccc3c2Cl)cc1,88.4% (active)
21,Clc1ccccc1CSc1nnc(-c2ccco2)c(-c2ccco2)n1,38.9% (active)
22,Cc1c(CC(=O)N2CCN(C(=O)C3COc4ccccc4O3)CC2)c(=O)oc2c(O)c(O)ccc12 (stereo not drawn),31.1% (active)
